# Measurements gathered from unrelated publications.
SMILES,host,sample,route,dose,setting,Cmax
CCNC(=O)c1nc(-c2ccc3[nH]c(-c4nc(C)no4)cc3c2)c(C)[nH]1,Sprague-Dawley rat,plasma,oral,10 mg/kg,suspension,2600 nM
CNCc1cc(-c2ccccc2F)n(S(=O)(=O)c2cccnc2)c1,Sprague-Dawley rat,plasma,oral,10 mg/kg,,245 ng/mL
COc1ccc(C(C)=O)c(O)c1,male Sprague-Dawley rat,plasma,oral,100 mg/kg,,8460 ng/mL
N#Cc1[nH]nnc1-c1cc(Cl)cc(/C=C/c2cccc(C(F)(F)F)c2)c1,male Sprague-Dawley rat,plasma,oral,10 mg/kg,,2670 ng/mL
CC(C)OC(=O)NC1CCN(Cc2cc(Cl)c3cccnc3c2O)CC1,rat,blood,intraperitoneal,30 mg/kg,,200 nM
COc1cc(/C=C/C(=O)CC(=O)/C=C/c2ccc(O)c(OC)c2)ccc1O,male Sprague-Dawley rat,plasma,oral,100 mg/kg,,5.99 ng/mL
Cc1ccc(S(=O)(=O)n2cc3c4c2C(=O)C(NCc2ccc(Cl)cc2)=CC4=NCC3)cc1,rat,plasma,intravenous,5 mg/kg,single dose,1240 ng/mL
N#Cc1[nH]nnc1-c1csc(-c2ccc(Cl)cc2)n1,male Sprague-Dawley rat,plasma,oral,10 mg/kg,,5230 ng/mL
Cc1c(-c2ccccc2)cccc1N1C(=O)c2cc(CN[C@H](C(=O)O)C(C)O)c(OCc3cccc(C#N)c3)cc2C1=O (stereo partly shown),Sprague-Dawley rat,plasma,oral,50 mg/kg,,26 ng/mL
N#Cc1ccc(Nc2nc(N)cc(Oc3c(F)cc(-c4ccc(C#N)cc4)cc3F)n2)cc1,Sprague-Dawley rat,plasma,intravenous,1 mg/kg,,251 ng/mL
O=C(Nc1cc(F)c(F)c(F)c1)c1ccc(F)c(S(=O)(=O)NCc2cccc(B(O)O)c2)c1,male Sprague-Dawley rat,plasma,oral,20 mg/kg,,46.3 ng/mL
CCc1cc(C(=O)NC)c2nccc(N3CCc4c(cc(Cn5ccnc5)cc4-c4cn(C)nc4C(F)(F)F)C3=O)c2c1,male Sprague-Dawley rat,plasma,oral,50 mg/kg,single dose,6170 ng/mL
COc1nc(-c2cc(C)c(N[C@@H](C)c3cc(F)cc(F)c3)nn2)ccc1-n1cnc(C)c1,male Sprague-Dawley rat,plasma,intravenous,1 mg/kg,single dose,3570 ng/mL
CNC(=O)c1c(C)oc2cc(Oc3ncnc4cc(OC)c(OC)cc34)ccc12,Sprague-Dawley rat,plasma,oral,1 mg/kg,single dose,712 ng/mL
COCc1nn(Cc2ccc(Cn3ccccc3=O)cc2)cc1C(=O)NCc1nccc(OC)c1C,male Sprague-Dawley rat,plasma,oral,10 mg/kg,,1020 ng/mL
Cl.Clc1ccc2c(c1)nc(N1CCNCC1)n2Cc1ccccc1,rat,plasma,oral,5 mg/kg,,800 nM
C=CC(=O)N1CC2CC(n3nc(-c4ccc(C(=O)Nc5ccccn5)cc4)c4c(N)ncnc43)CC2C1 (stereo not shown),male Wistar rat,plasma,oral,100 mg/kg,,2880 ng/mL
CCOC(=O)[C@@]12C[C@@H]1[C@@H](n1ccc3c(NC)nc(C#Cc4ccc(Cl)s4)nc31)[C@H](O)[C@@H]2O,male Sprague-Dawley rat,plasma,oral,3 mg/kg,,67.1 ng/mL
COc1cc2c3c(n(CCCN4CCOCC4)c(=O)c2cc1OC)-c1cc2c(cc1C3=O)OCO2,female Fischer 344 rat,plasma,intravenous,24 mg/m²,single dose,568 ng/mL
COCc1nn(Cc2ccc(Cn3ccccc3=O)cc2)cc1C(=O)NCc1c(C#N)ccc(OC)c1F,male Sprague-Dawley rat,plasma,oral,10 mg/kg,,360 ng/mL
CNCc1cc(-c2ccccc2F)n(S(=O)(=O)c2cccnc2)c1,male Sprague-Dawley rat,plasma,oral,10 mg/kg,,140 ng/mL
COc1ccc2c(Cc3ccccc3F)c3n(c(=O)c2c1OC)CCc1cc2c(cc1-3)OCO2,rat,plasma,oral,5 mg/kg,,310 ng/mL
